Assay results reported in ChEMBL document CHEMBL4622871, “Synthesis, biological evaluation of benzothiazole derivatives bearing a 1,3,4-oxadiazole moiety as potential anti-oxidant and anti-inflammatory agents” (Bioorg Med Chem Lett, 2020).

Legend:
[1] = Antioxidant activity assessed as hydrogen peroxide scavenging activity at 100 ug/ml relative to control; format: functional
[2] = molecular target: T1, Prostaglandin G/H synthase 2 (Homo sapiens) (UniProt P35354); experiment: Inhibition of COX2 (unknown origin) at 10 umol/l by ELISA relative to control
T1 sequence (whole entry): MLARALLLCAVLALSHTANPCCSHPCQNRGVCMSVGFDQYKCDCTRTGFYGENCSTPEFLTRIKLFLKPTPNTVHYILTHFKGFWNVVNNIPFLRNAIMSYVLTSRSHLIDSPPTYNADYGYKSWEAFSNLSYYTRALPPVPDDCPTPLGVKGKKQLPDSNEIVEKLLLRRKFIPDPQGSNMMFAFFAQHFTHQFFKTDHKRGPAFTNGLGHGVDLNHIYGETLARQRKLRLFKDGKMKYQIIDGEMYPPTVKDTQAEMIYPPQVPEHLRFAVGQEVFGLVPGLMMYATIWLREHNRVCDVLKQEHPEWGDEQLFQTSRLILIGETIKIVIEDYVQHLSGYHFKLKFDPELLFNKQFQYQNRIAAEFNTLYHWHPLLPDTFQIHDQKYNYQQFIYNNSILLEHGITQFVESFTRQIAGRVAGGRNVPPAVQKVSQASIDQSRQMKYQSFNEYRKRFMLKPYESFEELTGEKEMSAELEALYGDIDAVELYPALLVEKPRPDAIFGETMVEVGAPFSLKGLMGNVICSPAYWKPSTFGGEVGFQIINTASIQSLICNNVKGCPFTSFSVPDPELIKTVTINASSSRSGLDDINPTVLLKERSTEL

Mus musculus [3] = experiment: Antiinflammatory activity in para-xylene-induced mouse model of ear swelling assessed as edema at 100 mg/kg, ip (reference value: 8.70 +/- 0.90 mg); format: functional
Procedure, shortened: (§1)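 Mouse ear swelling induced by para-xylene. Dosing was 100 mg/kg intraperitoneal with DMSO as vehicle, and the vehicle group was also given 100. Each group had 5 mice. Edema was recorded in mg as mean ± S.D., and the inhibition rate (%) was taken relative to the vehicle group. Indomethacin at 100 mg/kg served as the reference.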

Mus musculus [4] = experiment: Antiinflammatory activity in para-xylene-induced mouse model of ear swelling assessed as inhibition in swelling rate at 100 mg/kg, ip relative to control; format: functional; procedure, shortened: as §1
Mus musculus [5] = experiment: Antiinflammatory activity in para-xylene-induced mouse model of ear swelling assessed as inhibition in swelling rate at 100 mg/kg, po treated for 1 hr followed by xylene addition relative to control; format: functional
Procedure, shortened: (§2)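 Mouse ear edema induced by para-xylene. A single oral dose of 100 mg/kg was given at set intervals (1, 2, 3, 4, 5 or 24 h) before xylene was applied. Each group had 5 mice. The inhibition rate (%) was taken relative to the vehicle group. Indomethacin at 100 mg/kg served as the reference.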

Mus musculus [6] = experiment: Antiinflammatory activity in para-xylene-induced mouse model of ear swelling assessed as inhibition in swelling rate at 100 mg/kg, po treated for 2 hrs followed by xylene addition relative to control; format: functional; procedure, shortened: as §2
Mus musculus [7] = experiment: Antiinflammatory activity in para-xylene-induced mouse model of ear swelling assessed as inhibition in swelling rate at 100 mg/kg, po treated for 3 hrs followed by xylene addition relative to control; format: functional; procedure, shortened: as §2
Mus musculus [8] = experiment: Antiinflammatory activity in para-xylene-induced mouse model of ear swelling assessed as inhibition in swelling rate at 100 mg/kg, po treated for 4 hrs followed by xylene addition relative to control; format: functional; procedure, shortened: as §2
Mus musculus [9] = experiment: Antiinflammatory activity in para-xylene-induced mouse model of ear swelling assessed as inhibition in swelling rate at 100 mg/kg, po treated for 5 hrs followed by xylene addition relative to control; format: functional; procedure, shortened: as §2
Mus musculus [10] = experiment: Antiinflammatory activity in para-xylene-induced mouse model of ear swelling assessed as inhibition in swelling rate at 100 mg/kg, po treated for 24 hrs followed by xylene addition relative to control; format: functional; procedure, shortened: as §2
Mus musculus [11] = experiment: Antiinflammatory activity in para-xylene-induced mouse model of ear swelling assessed as inhibition in swelling rate at 50 mg/kg, po treated for 2 hrs followed by xylene addition relative to control; format: functional
Procedure, shortened: (§3)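 Mouse ear edema induced by para-xylene. Oral doses were 25, 50 or 100 mg/kg, given 2 h before xylene was applied. Each group had 5 mice. The inhibition rate (%) was taken relative to the vehicle group, with indomethacin as the positive control.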

Mus musculus [12] = experiment: Antiinflammatory activity in para-xylene-induced mouse model of ear swelling assessed as inhibition in swelling rate at 25 mg/kg, po treated for 2 hrs followed by xylene addition relative to control; format: functional; procedure, shortened: as §3
[13] = Antioxidant activity assessed as ABTS radical scavenging activity by spectrophotometric analysis; format: functional
Procedure, shortened: (§4)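 Radical scavenging by ABTS, DPPH or hydroxyl radical, read spectrophotometrically. Activity was calculated from the percentage decrease in absorbance, with resveratrol as the positive control. Values are given with the standard deviation (SD).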

[14] = Antioxidant activity assessed as DPPH radical scavenging activity by spectrophotometric analysis; format: functional; procedure, shortened: as §4
[15] = Antioxidant activity assessed as hydroxyl radical scavenging activity by spectrophotometric analysis; format: functional; procedure, shortened: as §4

Structure (SMILES): C/C(=N\c1ccc([N+](=O)[O-])cc1)N1N=C(c2ccc(-c3ccccc3)cc2)OC1c1ccccc1O (stereo not given)
- Activity [1]: < 51.2%

Structure (SMILES): Cc1cccc(-c2nnc(COc3ccc(/C=N/Nc4nc5ccccc5s4)cc3)o2)c1
- inhibition [2]: 35%

Structure (SMILES): COc1ccc2c(c1)c(CC(=O)O)c(C)n2C(=O)c1ccc(Cl)cc1 [INDOMETHACIN]
- Activity (Mus musculus [3]): 5.15 mg
- inhibition in vivo at 100 mg/kg (Mus musculus [4]): 43.6%
- inhibition in vivo at 100 mg/kg (Mus musculus [5]): 25.3%
- inhibition in vivo at 100 mg/kg (Mus musculus [6]): 52.3 to 58.3%
- inhibition in vivo at 100 mg/kg (Mus musculus [7]): 46.1%
- inhibition in vivo at 100 mg/kg (Mus musculus [8]): 30.4%
- inhibition in vivo at 100 mg/kg (Mus musculus [9]): 19.2%
- inhibition in vivo at 100 mg/kg (Mus musculus [10]): 12.5%
- inhibition in vivo at 50 mg/kg (Mus musculus [11]): 25.9%
- inhibition in vivo at 25 mg/kg (Mus musculus [12]): 19.1%

Structure (SMILES): Oc1ccc(/C=C/c2cc(O)cc(O)c2)cc1 [RESVERATROL]
- IC50 [13]: 1420 µM
- IC50 [14]: 990 µM
- IC50 [15]: 370000 µM
